Assay results taken from ChEMBL document CHEMBL1131508, “Spiro[1H-indene-1,4'-piperidine] derivatives as potent and selective non-peptide human somatostatin receptor subtype 2 (sst2) agonists” (J Med Chem, 1998).

Experiments:
Assay type in all cases: cell-based
[1] = target: Somatostatin receptor type 3 (Homo sapiens, UniProt P32745); assay: Binding affinity towards human sst3 receptor expressed in CHO-K1 cells
Method in brief: (§1)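 Competitive radioligand binding. Each point was run in triplicate, and each compound was tested in at least two separate experiments.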

[2] = target: Somatostatin receptor type 4 (Homo sapiens, UniProt P31391); assay: Binding affinity towards human sst4 receptor expressed in CHO-K1 cells; method in brief: as §1
Chain of Somatostatin receptor type 4 (P31391 whole entry): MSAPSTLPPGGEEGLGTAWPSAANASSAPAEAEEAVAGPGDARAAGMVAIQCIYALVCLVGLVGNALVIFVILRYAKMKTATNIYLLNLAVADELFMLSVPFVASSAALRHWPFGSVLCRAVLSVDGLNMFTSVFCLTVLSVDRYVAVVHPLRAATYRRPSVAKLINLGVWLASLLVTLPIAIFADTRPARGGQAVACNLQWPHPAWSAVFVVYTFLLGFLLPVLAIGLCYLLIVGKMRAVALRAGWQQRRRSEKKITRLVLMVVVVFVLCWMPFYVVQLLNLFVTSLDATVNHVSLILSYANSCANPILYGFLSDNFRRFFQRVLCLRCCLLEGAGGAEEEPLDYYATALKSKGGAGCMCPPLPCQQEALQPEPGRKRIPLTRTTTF

[3] = target: Somatostatin receptor type 5 (Homo sapiens, UniProt P35346); assay: Binding affinity towards human sst5 receptor expressed in CHO-K1 cells
Chain of Somatostatin receptor type 5 (P35346 whole entry): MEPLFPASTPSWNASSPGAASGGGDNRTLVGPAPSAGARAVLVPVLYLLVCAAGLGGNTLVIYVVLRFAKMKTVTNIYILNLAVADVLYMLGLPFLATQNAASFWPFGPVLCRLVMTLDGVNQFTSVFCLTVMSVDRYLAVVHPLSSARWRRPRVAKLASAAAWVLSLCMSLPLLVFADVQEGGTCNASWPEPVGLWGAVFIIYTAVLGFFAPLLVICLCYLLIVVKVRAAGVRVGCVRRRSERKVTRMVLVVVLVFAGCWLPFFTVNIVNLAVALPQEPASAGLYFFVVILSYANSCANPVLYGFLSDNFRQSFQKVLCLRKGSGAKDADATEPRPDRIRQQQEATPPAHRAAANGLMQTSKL
Method in brief: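 Radioligand was labelled SRIF28. Points were run in triplicate, with at least two independent experiments per compound.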

[4] = target: Somatostatin receptor type 1 (Homo sapiens, UniProt P30872); assay: Binding affinity towards human sst1 receptor expressed in CHO-K1 cells; method in brief: as §1
Chain of Somatostatin receptor type 1 (P30872 whole entry): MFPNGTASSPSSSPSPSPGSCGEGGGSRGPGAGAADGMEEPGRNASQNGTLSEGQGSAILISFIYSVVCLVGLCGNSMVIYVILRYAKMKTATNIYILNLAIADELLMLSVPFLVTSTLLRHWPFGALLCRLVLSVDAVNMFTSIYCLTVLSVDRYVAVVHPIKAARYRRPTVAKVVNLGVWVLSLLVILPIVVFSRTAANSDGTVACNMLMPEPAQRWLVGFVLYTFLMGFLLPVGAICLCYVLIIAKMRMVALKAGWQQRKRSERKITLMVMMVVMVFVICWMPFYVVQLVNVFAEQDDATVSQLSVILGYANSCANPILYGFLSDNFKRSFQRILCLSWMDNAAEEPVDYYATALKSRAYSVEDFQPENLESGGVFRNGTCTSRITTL

[5] = target: Somatostatin receptor type 2 (Homo sapiens, UniProt P30874); assay: Binding affinity towards human sst2 receptor expressed in CHO-K1 cells; method in brief: as §1
Chain of Somatostatin receptor type 2 (P30874 whole entry): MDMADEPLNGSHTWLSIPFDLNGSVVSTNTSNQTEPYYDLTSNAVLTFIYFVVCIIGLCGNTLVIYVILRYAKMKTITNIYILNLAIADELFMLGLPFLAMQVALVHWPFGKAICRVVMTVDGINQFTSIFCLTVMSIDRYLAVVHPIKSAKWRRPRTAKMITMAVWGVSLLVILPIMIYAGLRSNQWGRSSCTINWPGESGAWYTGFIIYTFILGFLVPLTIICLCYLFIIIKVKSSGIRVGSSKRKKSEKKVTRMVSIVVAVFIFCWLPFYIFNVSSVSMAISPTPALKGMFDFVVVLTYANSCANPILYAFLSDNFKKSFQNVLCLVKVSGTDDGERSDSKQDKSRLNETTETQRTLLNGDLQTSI

Chain of Somatostatin receptor type 3 (P32745 whole entry): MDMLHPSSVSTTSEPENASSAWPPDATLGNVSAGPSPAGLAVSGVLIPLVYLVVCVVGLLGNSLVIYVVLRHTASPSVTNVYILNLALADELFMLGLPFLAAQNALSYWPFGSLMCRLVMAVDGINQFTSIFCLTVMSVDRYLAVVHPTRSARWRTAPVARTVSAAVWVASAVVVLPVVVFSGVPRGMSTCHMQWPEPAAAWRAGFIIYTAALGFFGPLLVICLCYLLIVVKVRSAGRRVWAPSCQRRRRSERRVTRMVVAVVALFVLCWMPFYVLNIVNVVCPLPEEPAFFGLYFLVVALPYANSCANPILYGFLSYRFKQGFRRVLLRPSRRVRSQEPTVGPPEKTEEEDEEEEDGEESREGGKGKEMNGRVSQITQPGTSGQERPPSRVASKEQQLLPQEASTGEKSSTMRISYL

Row | Ki [1] [nM] | Ki [2] [nM] | Ki [3] [nM] | Ki [4] [nM] | Ki [5] [nM] | Compound
1 | 3690 | 2180 | 3320 | 2430 | 20 | NC[C@H]1CCC[C@@H](CNC(=O)[C@H](Cc2c[nH]c3ccccc23)NC(=O)N2CCC3(C=Cc4ccccc43)CC2)C1
2 |  |  |  |  | 1110 | NCCCCC(NC(=O)[C@H](Cc1c[nH]c2ccccc12)NC(=O)N1CCC2(C=Cc3ccccc32)CC1)C(=O)O (some centres undefined)
3 |  |  |  |  | 0.5 | C[C@@H](O)[C@@H]1NC(=O)[C@H](Cc2ccccc2)NC(=O)[C@@H]2CCCN2C(=O)[C@H](Cc2ccc(O)cc2)NC(=O)[C@@H](Cc2c[nH]c3ccccc23)NC(=O)[C@H](CCCCN)NC1=O (stereo in doubt)
4 |  |  |  |  | 53 | NCCCCC(NC(=O)[C@@H](Cc1c[nH]c2ccccc12)NC(=O)N1CCC2(C=Cc3ccccc32)CC1)C(N)=O (some centres undefined)
5 | 5690 | > 10000 | > 10000 | 4260 |  | NCCCCNC(=O)C(Cc1c[nH]c2ccccc12)NC(=O)N1CCC2(C=Cc3ccccc32)CC1 (centres undefined)
6 |  |  |  |  | 815 | NCCCNC(=O)[C@H](Cc1c[nH]c2ccccc12)NC(=O)N1CCC2(C=Cc3ccccc32)CC1
7 |  |  |  |  | 225 | NCCCCCCNC(=O)[C@H](Cc1c[nH]c2ccccc12)NC(=O)N1CCC2(C=Cc3ccccc32)CC1
8 | 3610 | 2480 | 5020 | 537 | 4 | NCC1CCCC(CNC(=O)[C@H](Cc2c[nH]c3ccccc23)NC(=O)N2CCC3(C=Cc4ccccc43)CC2)C1 (some centres undefined)
9 | 2950 | 2000 | 4470 | 1740 | 1.6 | NC[C@@H]1CCC[C@H](CNC(=O)[C@H](Cc2c[nH]c3ccccc23)NC(=O)N2CCC3(C=Cc4ccccc43)CC2)C1
10 | 2570 | 6840 | > 10000 | 5380 | 46 | NCCCCCNC(=O)[C@@H](Cc1c[nH]c2ccccc12)NC(=O)N1CCC2(C=Cc3ccccc32)CC1
